ChEMBL document CHEMBL1143739, “SAR study of bicyclo[4.1.0]heptanes as melanin-concentrating hormone receptor R1 antagonists: taming hERG” (Bioorg Med Chem, 2007)

Key:
[1] = target: Melanin-concentrating hormone receptor 1 (Homo sapiens, UniProt Q99705); test: Displacement of [125I]MCH from MCHR1 expressed in CHO cells; type: cell-based
Procedure, shortened: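 Human MCH R1, CHO cell membranes (0.1 mg/mL) on SPA beads (1 mg/mL). Buffer: 25 mM HEPES, 10 mM MgCl2, 5 mM MnCl2, 0.1% BSA, pH 7.4. Incubation 2–4 h at room temperature, scintillation count. Ki by non-linear regression; mean ± range of two determinations, each in quadruplicate.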

[2] = target: T1, hERG (KCNH2) (Homo sapiens, UniProt Q12809); test: Inhibition of hERG expressed in CHO cells at 5 ug/mL by rubidium efflux assay; type: toxicity, cell-based; details: CHO cells that express hERG
Procedure, shortened: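 hERG-CHO cells plated 24 h, then loaded 3 h in HEPES-buffered saline with 5.4 mM RbCl. Compound added and equilibrated 30 min at 37 °C. Cells washed three times in Rb-free saline (5.4 mM KCl), then depolarized 5 min with 45.4 mM KCl.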

[3] = target: T1, hERG (KCNH2); test: Inhibition of hERG expressed in CHO cells at […] by rubidium efflux assay; type: toxicity, cell-based; details: CHO cells that express hERG

T1 sequence (Q12809 whole entry): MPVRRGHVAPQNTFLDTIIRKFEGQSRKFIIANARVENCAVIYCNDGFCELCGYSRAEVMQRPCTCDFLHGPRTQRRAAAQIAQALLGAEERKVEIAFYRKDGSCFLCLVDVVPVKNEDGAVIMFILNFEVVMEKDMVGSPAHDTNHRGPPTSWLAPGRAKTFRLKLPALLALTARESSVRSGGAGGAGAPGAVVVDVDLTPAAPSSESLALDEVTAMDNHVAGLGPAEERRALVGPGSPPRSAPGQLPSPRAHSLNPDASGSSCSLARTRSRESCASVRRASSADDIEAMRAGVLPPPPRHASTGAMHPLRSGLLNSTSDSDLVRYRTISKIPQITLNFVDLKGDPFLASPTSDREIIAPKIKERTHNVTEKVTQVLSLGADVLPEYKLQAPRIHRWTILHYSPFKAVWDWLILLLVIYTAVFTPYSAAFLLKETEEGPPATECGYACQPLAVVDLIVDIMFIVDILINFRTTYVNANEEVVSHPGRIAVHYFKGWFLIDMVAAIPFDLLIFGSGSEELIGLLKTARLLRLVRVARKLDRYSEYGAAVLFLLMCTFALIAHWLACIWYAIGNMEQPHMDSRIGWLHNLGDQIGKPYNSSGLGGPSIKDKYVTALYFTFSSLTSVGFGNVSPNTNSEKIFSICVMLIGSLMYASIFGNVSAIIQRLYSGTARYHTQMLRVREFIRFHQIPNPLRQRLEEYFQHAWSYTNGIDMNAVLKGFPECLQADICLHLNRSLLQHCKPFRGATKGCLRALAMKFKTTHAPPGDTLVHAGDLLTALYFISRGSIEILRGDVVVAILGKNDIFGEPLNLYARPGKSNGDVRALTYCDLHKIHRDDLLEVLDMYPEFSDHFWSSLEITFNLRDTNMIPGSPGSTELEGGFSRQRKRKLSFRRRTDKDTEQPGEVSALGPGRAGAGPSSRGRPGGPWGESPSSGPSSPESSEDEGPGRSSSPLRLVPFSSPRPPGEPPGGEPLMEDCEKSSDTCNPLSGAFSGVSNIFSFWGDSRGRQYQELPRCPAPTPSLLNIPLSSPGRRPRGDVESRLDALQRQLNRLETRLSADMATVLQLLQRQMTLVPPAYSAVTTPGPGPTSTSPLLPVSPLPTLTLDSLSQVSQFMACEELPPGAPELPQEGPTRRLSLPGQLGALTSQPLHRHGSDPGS
Chain of Melanin-concentrating hormone receptor 1 (Q99705 whole entry): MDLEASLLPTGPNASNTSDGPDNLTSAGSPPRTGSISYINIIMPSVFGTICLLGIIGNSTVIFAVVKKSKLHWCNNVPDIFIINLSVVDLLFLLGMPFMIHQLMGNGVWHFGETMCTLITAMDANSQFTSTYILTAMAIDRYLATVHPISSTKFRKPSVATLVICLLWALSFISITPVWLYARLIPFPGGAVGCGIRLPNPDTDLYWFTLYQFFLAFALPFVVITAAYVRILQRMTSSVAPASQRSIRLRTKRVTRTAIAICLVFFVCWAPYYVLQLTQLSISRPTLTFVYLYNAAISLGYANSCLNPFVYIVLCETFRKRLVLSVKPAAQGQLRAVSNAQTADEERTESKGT

Row | Compound | Ki [1] [nM] | inhibition at 5 ug/mL [2] [%] | inhibition at […] [3] [%]
1 | N#Cc1ncc(C2=CCC(N(CCN3CCCC3)C(=O)Nc3ccc(F)c(Cl)c3)CC2)s1 (stereo not drawn) | 57 | – | –
2 | CN(C)Cc1ncc(C2=CCC(N(CCN3CCCC3)C(=O)Nc3ccc(F)c(Cl)c3)CC2)s1 (stereo not drawn) | 648 | – | –
3 | CC(C)N(CCN(C(=O)Nc1ccc(F)c(F)c1)[C@@H]1CC[C@]2(c3ccccc3)CC2C1)C(C)C (stereo partly drawn) | 92 | – | –
4 | O=C(Nc1ccc(F)c(Cl)c1)N(CCN1CCCC1)C1CC=C(c2cncnc2)CC1 (stereo not drawn) | 147 | 85 | –
5 | CC(=O)N1CCC(CN(C(=O)Nc2ccc(F)c(Cl)c2)[C@@H]2CC[C@]3(c4cccc(C#N)c4)CC3C2)CC1 (stereo partly drawn) | 312 | 37 | 32
6 | Cc1cc(C)cc(NC(=O)N(CCN2CC[C@@H](O)C2)[C@@H]2CC[C@]3(c4cccc(C#N)c4)CC3C2)c1 (stereo partly drawn) | 539 | – | –
7 | CC(C)N(CCN(C(=O)Nc1ccc(F)c(Cl)c1)[C@@H]1CC[C@]2(c3cccc(C(N)=O)c3)CC2C1)C(C)C (stereo partly drawn) | 142 | 44 | 21
8 | N#Cc1cccc([C@]23CC[C@@H](N(CCN4CC[C@@H](O)C4)C(=O)Nc4ccccc4)CC2C3)c1 (stereo partly drawn) | 132 | – | –
9 | CS(=O)(=O)N1CCCCC1CN(C(=O)Nc1ccc(F)c(Cl)c1)[C@@H]1CC[C@]2(c3cccc(C#N)c3)CC2C1 (stereo partly drawn) | 295 | 3 | 31
10 | O=C(Nc1ccc(F)c(Cl)c1)N(CCN1CCCC1)C1CC=C(c2ccco2)CC1 (stereo not drawn) | 117 | – | –
11 | CNC(=O)N1CCC(CN(C(=O)Nc2ccc(F)c(C(F)(F)F)c2)[C@@H]2CC[C@]3(c4cccc(C#N)c4)CC3C2)CC1 (stereo partly drawn) | 181 | 18 | 14
12 | N#Cc1cccc([C@]23CC[C@@H](N(CC4CCN(C5CCOCC5)CC4)C(=O)Nc4ccc(F)c(Cl)c4)CC2C3)c1 (stereo partly drawn) | – | 91 | 75
13 | CC(C)N(CCN(C(=O)Nc1ccc(F)c(Cl)c1)[C@@H]1CC[C@]2(c3cccc(CN4CCN(C)CC4)c3)CC2C1)C(C)C (stereo partly drawn) | 54 | 13 | 10
14 | CS(=O)(=O)N1CCCC(CN(C(=O)Nc2ccc(F)c(Cl)c2)[C@@H]2CC[C@]3(c4cccc(C#N)c4)CC3C2)C1 (stereo partly drawn) | 211 | 9 | 3
15 | N#Cc1cccc([C@]23CC[C@@H](N(CCN4CC[C@@H](O)C4)C(=O)Nc4ccc(F)cc4)CC2C3)c1 (stereo partly drawn) | 54 | – | –
16 | N#Cc1cccc([C@]23CC[C@@H](N(CCN4CC[C@@H](O)C4)C(=O)NC4CCCCC4)CC2C3)c1 (stereo partly drawn) | 2210 | – | –
17 | N#Cc1cccc([C@]23CC[C@@H](N(CCN4CC[C@@H](O)C4)C(=O)Nc4ccc5c(c4)OCO5)CC2C3)c1 (stereo partly drawn) | 134 | – | –
18 | Cc1ccc(C2=CCC(N(CCN3CCCC3)C(=O)Nc3ccc(F)c(Cl)c3)CC2)s1 (stereo not drawn) | 85 | 12 | –
19 | CS(=O)(=O)N1CCC[C@H]1CN(C(=O)Nc1ccc(F)c(Cl)c1)[C@@H]1CC[C@]2(c3cccc(C#N)c3)CC2C1 (stereo partly drawn) | 559 | 13 | 32
20 | O=C(Nc1ccc(F)c(Cl)c1)N(CCN1CCCC1)C1CC=C(c2cc3ccccc3o2)CC1 (stereo not drawn) | 316 | – | –
21 | COC(=O)c1cccc([C@]23CC[C@@H](N(CCN(C(C)C)C(C)C)C(=O)Nc4ccc(F)c(F)c4)CC2C3)c1 (stereo partly drawn) | – | 85 | 57
22 | O=C(Nc1ccc(F)c(Cl)c1)N(CCN1CCCC1)C1CC=C(c2ccc[nH]2)CC1 (stereo not drawn) | 1970 | – | –
23 | N#Cc1cccc(NC(=O)N(CCN2CC[C@@H](O)C2)[C@@H]2CC[C@]3(c4cccc(C#N)c4)CC3C2)c1 (stereo partly drawn) | 92 | – | –
24 | COc1cccc(NC(=O)N(CCN2CC[C@@H](O)C2)[C@@H]2CC[C@]3(c4cccc(C#N)c4)CC3C2)c1 (stereo partly drawn) | 373 | – | –
25 | N#Cc1cccc([C@]23CC[C@@H](N(CCN4CC[C@@H](O)C4)C(=O)Nc4cccc([N+](=O)[O-])c4)CC2C3)c1 (stereo partly drawn) | 60 | – | –
26 | N#Cc1cccc([C@]23CC[C@@H](N(CCN4CC[C@@H](O)C4)C(=O)Nc4ccccc4F)CC2C3)c1 (stereo partly drawn) | 1880 | – | –

The next lines start with results.

Row | Ki [1] [nM] | Compound | inhibition at 5 ug/mL [2] [%] | inhibition at […] [3] [%]
27 | 2 | CC(C)N(CCN(C(=O)Nc1cc(Cl)nc(Cl)c1)[C@@H]1CC[C@]2(c3cccc(C#N)c3)CC2C1)C(C)C (stereo in doubt; 6j) | – | –
28 | 26 | CS(=O)(=O)N1CCC(CN(C(=O)Nc2ccc(F)c(C(F)(F)F)c2)[C@@H]2CC[C@]3(c4cccc(C#N)c4)CC3C2)CC1 (stereo partly drawn) | -1 | -1
29 | 20 | N#Cc1cccc([C@]23CC[C@@H](N(CCN4CC[C@@H](O)C4)C(=O)Nc4ccc(F)c(F)c4)CC2C3)c1 (stereo partly drawn) | – | –
30 | 13 | CC(C)N(CCN(C(=O)Nc1ccc(F)c(Cl)c1)[C@@H]1CC[C@]2(c3cccc(CN(C)C)c3)CC2C1)C(C)C (stereo partly drawn) | 5 | -1
31 | 2.1 | CC(C)N(CCN(C(=O)Nc1cccc(F)c1)[C@@H]1CC[C@]2(c3cccc(C#N)c3)CC2C1)C(C)C (stereo partly drawn) | – | –
32 | 23 | CC(=O)NC1CCN(CCN(C(=O)Nc2ccc(F)c(Cl)c2)[C@@H]2CC[C@]3(c4cccc(C#N)c4)CC3C2)C1 (stereo partly drawn) | – | –
33 | 6 | CC(C)N(CCN(C(=O)Nc1cccc(Cl)c1)[C@@H]1CC[C@]2(c3cccc(C#N)c3)CC2C1)C(C)C (stereo partly drawn) | – | –
34 | 20 | N#Cc1cccc([C@]23CC[C@@H](N(CCN4CC[C@@H](O)C4)C(=O)Nc4cccc(F)c4)CC2C3)c1 (stereo partly drawn) | – | –
35 | 21 | CC(C)N(CCN(C(=O)Nc1ccc(F)c(Cl)c1)[C@@H]1CC[C@]2(c3cccc(CN4CC[C@H](O)C4)c3)CC2C1)C(C)C (stereo partly drawn) | -1 | -4
36 | 46 | CCN(CC)Cc1cccc([C@]23CC[C@@H](N(CCN(C(C)C)C(C)C)C(=O)Nc4ccc(F)c(Cl)c4)CC2C3)c1 (stereo partly drawn) | 30 | 15
37 | 16 | CC1CCCN1CCN(C(=O)Nc1ccc(F)c(Cl)c1)[C@@H]1CC[C@]2(c3cccc(C#N)c3)CC2C1 (stereo partly drawn) | – | –
38 | 7.2 | CS(=O)(=O)N1CCC(CN(C(=O)Nc2ccc(F)c(Cl)c2)[C@@H]2CC[C@]3(c4cccc(C#N)c4)CC3C2)CC1 (stereo partly drawn) | 24 | 6
39 | 2.7 | CC(C)N(CCN(C(=O)Nc1cccc([N+](=O)[O-])c1)[C@@H]1CC[C@]2(c3cccc(C#N)c3)CC2C1)C(C)C (stereo partly drawn) | – | –
40 | 7.8 | CC(C)N(CCN(C(=O)Nc1ccc(F)c(F)c1)[C@@H]1CC[C@]2(c3cccc(Br)c3)CC2C1)C(C)C (stereo partly drawn) | – | –
41 | 2.8 | CC(C)N(CCN(C(=O)Nc1ccc(F)c(F)c1)[C@@H]1CC[C@]2(c3cccc(C#N)c3)CC2C1)C(C)C (stereo partly drawn) | – | –
42 | 34 | N#Cc1cccc([C@]23CC[C@@H](N(CCN4CC[C@@H](O)C4)C(=O)Nc4cccc(Br)c4)CC2C3)c1 (stereo partly drawn) | – | –
43 | 48 | CC(C)N(CCN(C(=O)Nc1ccc(F)c(Cl)c1)[C@@H]1CC[C@]2(c3cccc(CO)c3)CC2C1)C(C)C (stereo partly drawn) | 67 | 43
44 | 18 | CC(C)N(CCN(C(=O)Nc1ccc(F)c(Cl)c1)[C@@H]1CC[C@]2(c3cccc(CNS(C)(=O)=O)c3)CC2C1)C(C)C (stereo partly drawn) | 46 | 17
45 | 15 | N#Cc1cccc([C@]23CC[C@@H](N(CCN4CCCC(CO)C4)C(=O)Nc4ccc(F)c(Cl)c4)CC2C3)c1 (stereo partly drawn) | – | –

Row | Ki [1] [nM] | Compound | inhibition at 5 ug/mL [2] [%] | inhibition at […] [3] [%]
46 | 4.5 | CC(C)N(CCN(C(=O)Nc1cc(F)cc(F)c1)[C@@H]1CC[C@]2(c3cccc(C#N)c3)CC2C1)C(C)C (stereo partly drawn) | – | –
47 | 7.6 | CC(C)N(CCN(C(=O)Nc1cccc(C#N)c1)[C@@H]1CC[C@]2(c3cccc(C#N)c3)CC2C1)C(C)C (stereo partly drawn) | – | –
48 | 5.7 | CC(C)N(CCN(C(=O)Nc1cccc(Br)c1)[C@@H]1CC[C@]2(c3cccc(C#N)c3)CC2C1)C(C)C (stereo partly drawn) | – | –
49 | 5.4 | CS(=O)(=O)N1CCC(CN(C(=O)Nc2ccc(F)c(F)c2)[C@@H]2CC[C@]3(c4cccc(C#N)c4)CC3C2)CC1 (stereo partly drawn) | 34 | 15
50 | 53 | N#Cc1cccc([C@]23CC[C@@H](N(CCN4CCOCC4)C(=O)Nc4ccc(F)c(Cl)c4)CC2C3)c1 (stereo partly drawn) | – | –
51 | 2.4 | CC(C)N(CCN(C(=O)Nc1cc(Cl)nc(Cl)c1)[C@@H]1CC[C@]2(c3cccc(C#N)c3)CC2C1)C(C)C (stereo in doubt; 13) | 59 | –
52 | 29 | CCO/N=C/c1cccc([C@]23CC[C@@H](N(CCN(C(C)C)C(C)C)C(=O)Nc4ccc(F)c(Cl)c4)CC2C3)c1 (stereo partly drawn) | – | –
53 | 2.3 | CC(C)N(CCN(C(=O)Nc1ccc(F)c(Cl)c1)[C@@H]1CC[C@]2(c3cccc(CN)c3)CC2C1)C(C)C (stereo partly drawn) | 32 | 22
54 | 15 | N#Cc1cccc([C@]23CC[C@@H](N(CCN4CCCCCC4)C(=O)Nc4ccc(F)c(Cl)c4)CC2C3)c1 (stereo partly drawn) | – | –
55 | 21 | CCS(=O)(=O)N1CCC(CN(C(=O)Nc2ccc(F)c(F)c2)[C@@H]2CC[C@]3(c4cccc(C#N)c4)CC3C2)CC1 (stereo partly drawn) | 59 | 25
56 | 22 | N#Cc1cccc([C@]23CC[C@@H](N(CCN4CCC(O)CC4)C(=O)Nc4ccc(F)c(Cl)c4)CC2C3)c1 (stereo partly drawn) | – | –
57 | 15 | CC1CCCCN1CCN(C(=O)Nc1ccc(F)c(Cl)c1)[C@@H]1CC[C@]2(c3cccc(C#N)c3)CC2C1 (stereo partly drawn) | – | –
58 | 48 | Cc1ccc(NC(=O)N(CCN2CC[C@@H](O)C2)[C@@H]2CC[C@]3(c4cccc(C#N)c4)CC3C2)cc1F (stereo partly drawn) | – | –
59 | 51 | O=Cc1ccc(C2=CCC(N(CCN3CCCC3)C(=O)Nc3ccc(F)c(Cl)c3)CC2)o1 (stereo not drawn) | 47 | –
60 | 15 | N#Cc1cccc([C@]23CC[C@@H](N(CCN4CC[C@@H](O)C4)C(=O)Nc4cc(F)cc(F)c4)CC2C3)c1 (stereo partly drawn) | – | –
61 | 27 | N#Cc1cccc([C@]23CC[C@@H](N(CCN4CC[C@@H](O)C4)C(=O)Nc4cccc(Cl)c4)CC2C3)c1 (stereo partly drawn) | – | –
62 | 11 | CCN(CCO)CCN(C(=O)Nc1ccc(F)c(Cl)c1)[C@@H]1CC[C@]2(c3cccc(C#N)c3)CC2C1 (stereo partly drawn) | – | –
63 | 10.4 | CC(C)N(CCN(C(=O)Nc1ccc(F)cc1)[C@@H]1CC[C@]2(c3cccc(C#N)c3)CC2C1)C(C)C (stereo partly drawn) | – | –
